Data as given in ChEMBL document CHEMBL1138871, “Synthesis and HIV-integrase strand transfer inhibition activity of 7-hydroxy[1,3]thiazolo[5,4-b]pyridin-5(4H)-ones” (Bioorg Med Chem Lett, 2006).

Test: Inhibition of recombinant HIV integrase strand transfer activity
Parameters: species or system Human immunodeficiency virus
In short: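 Recombinant integrase (2 µM) prebound to biotinylated donor DNA (0.66 µM) on streptavidin SPA beads, 5 min 37 °C in 25 mM MOPS pH 7.2, 23 mM NaCl, 10 mM MgCl₂, 10 mM DTT, 10% DMSO. Beads washed and resuspended to 570 nM integrase. Compound (6.7% DMSO final) preincubated 60 min 37 °C. Then [³H] target DNA at 7 nM final added, run 25–45 min 37 °C, EDTA-quenched, read by SPA. Means ± SE.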
With COC(=O)c1c(O)c2ncsc2n(Cc2ccc(OC)cc2)c1=O the IC50 was 4.2 µM. For O=C(NCc1ccc(F)cc1)c1c(O)c2ncsc2n(-c2ccccc2)c1=O, the IC50 was 0.4 µM. In the case of COC(=O)c1c(O)c2ncsc2n(-c2cccc(C(F)(F)F)c2)c1=O, the IC50 is reported as > 500 µM. Compound Cn1c(=O)c(C(=O)NCc2ccc(F)cc2)c(O)c2nc(Cc3ccc(F)cc3)sc21 has an IC50 of 151 µM. With COC(=O)c1c(O)c2ncsc2n(-c2ccc(OC)cc2)c1=O the IC50 was > 500 µM. Work on Cn1c(=O)c(C(=O)NCc2ccc(F)cc2)c(O)c2ncsc21 yielded an IC50 of 0.7 µM. Compound O=C(NCc1ccc(F)cc1)c1c(O)c2ncsc2n(-c2cccc([N+](=O)[O-])c2)c1=O has an IC50 of 17 µM. With COC(=O)c1c(O)c2ncsc2n(-c2cccc(SC)c2)c1=O the IC50 was > 500 µM. With COC(=O)c1c(O)c2nc(Cc3ccc(F)cc3)sc2n(-c2ccccc2)c1=O the IC50 was 282 µM. CS(=O)(=O)c1cccc(-n2c(=O)c(C(=O)NCc3ccc(F)cc3)c(O)c3ncsc32)c1 gave an IC50 of 0.93 µM. In the case of COC(=O)c1c(O)c2nc(Cc3ccc(F)cc3)sc2n(C)c1=O, the IC50 is reported as 35 µM. O=C(/C=C(\O)c1nc[nH]n1)c1ccc(Cc2ccc(F)cc2)o1 [S-1360] showed an IC50 of 0.16 µM. With COc1ccc(Cn2c(=O)c(C(=O)NCc3ccc(F)cc3)c(O)c3ncsc32)cc1 the IC50 was 4 µM. CSc1cccc(-n2c(=O)c(C(=O)NCc3ccc(F)cc3)c(O)c3ncsc32)c1 gave an IC50 of 7 µM. With COC(=O)c1c(O)c2ncsc2n(C)c1=O the IC50 was > 500 µM. With Cn1c(=O)c(C(=O)NCc2ccc(Cl)cc2)c(O)c2ncsc21 the IC50 was 2.1 µM. Work on CCn1c(=O)c(C(=O)NCc2ccc(F)cc2)c(O)c2ncsc21 yielded an IC50 of 0.03 µM. For COC(=O)c1c(O)c2ncsc2[nH]c1=O, the IC50 was > 500 µM. For CCn1c(=O)c(C(=O)OC)c(O)c2ncsc21, the IC50 was 1.23 µM. In the case of COC(=O)c1c(O)c2ncsc2n(C(C)C)c1=O, the IC50 is reported as 11 µM. Compound CC(C)n1c(=O)c(C(=O)NCc2ccc(F)cc2)c(O)c2ncsc21 has an IC50 of 0.19 µM. O=C(NCc1ccc(F)cc1)c1c(O)c2ncsc2n(-c2cccc(C(F)(F)F)c2)c1=O gave an IC50 of 7 µM. Work on C[S+]([O-])c1cccc(-n2c(=O)c(C(=O)NCc3ccc(F)cc3)c(O)c3ncsc32)c1 (stereo not drawn) yielded an IC50 of 2 µM. With COC(=O)c1c(O)c2ncsc2n(-c2ccccc2)c1=O the IC50 was > 500 µM. With COC(=O)c1c(O)c2ncsc2n(-c2cccc([N+](=O)[O-])c2)c1=O the IC50 was > 500 µM. COc1ccc(-n2c(=O)c(C(=O)NCc3ccc(F)cc3)c(O)c3ncsc32)cc1 gave an IC50 of 1 µM. Work on O=C(NCc1ccc(F)cc1)c1c(O)c2nc(Cc3ccc(F)cc3)sc2n(-c2ccccc2)c1=O yielded an IC50 of 4 µM. O=C(NCc1ccc(F)cc1)c1c(O)c2ncsc2[nH]c1=O showed an IC50 of 1.5 µM.
